In ChEMBL document CHEMBL4425125, “Development of a Dual-Acting Antibacterial Agent (TNP-2092) for the Treatment of Persistent Bacterial Infections” (J Med Chem, 2016):
≈ marks a conversion by molar mass, not a printed value.

Assays:
[1] = system: Staphylococcus aureus; assay: Antimicrobial activity against Staphylococcus aureus isogenic forms expressing gyrA S84L mutant; assay type: functional
[2] = system: Staphylococcus aureus; assay: Antimicrobial activity against wild type Staphylococcus aureus; assay type: functional
[3] = system: Staphylococcus aureus; assay: Antimicrobial activity against Staphylococcus aureus isogenic forms expressing parC S80F mutant; assay type: functional
Outline: (§1)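 MIC (μg/mL) on otherwise isogenic derivatives of S. aureus ATCC 29213 that carry the rifamycin-resistance allele rpoB H481Y and/or the quinolone-resistance alleles parC S80F and gyrA S84L. The wild-type parent is the reference strain. MICs were determined both by agar dilution and by broth dilution, tested side by side on the same panel.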

[4] = system: Staphylococcus aureus; assay: Antimicrobial activity against Staphylococcus aureus isogenic forms expressing gyrA S84L and parC S80F mutant; assay type: functional; outline: as §1
[5] = system: Staphylococcus aureus; assay: Antimicrobial activity against Staphylococcus aureus isogenic forms expressing rpoB H481Y mutant; assay type: functional
[6] = system: Staphylococcus aureus; assay: Antimicrobial activity against Staphylococcus aureus isogenic forms expressing rpoB H481Y and gyrA S84L mutant; assay type: functional
[7] = system: Staphylococcus aureus; assay: Antimicrobial activity against Staphylococcus aureus isogenic forms expressing rpoB H481Y and parC S80F mutant; assay type: functional; outline: as §1
[8] = system: Staphylococcus aureus; assay: Antimicrobial activity against Staphylococcus aureus isogenic forms expressing rpoB H481Y/gyrA S84L/parC S80F mutant; assay type: functional; outline: as §1
[9] = system: Staphylococcus aureus; assay: Antimicrobial activity against methicillin-resistant Staphylococcus aureus 67-0; assay type: functional
[10] = system: Staphylococcus aureus; assay: Bactericidal activity against methicillin-resistant Staphylococcus aureus 67-0; assay type: functional
[11] = system: Staphylococcus aureus; assay: Antimicrobial activity against Staphylococcus aureus isogenic forms expressing gyrA S84L and parC S80F mutant by agar dilution method; assay type: functional; outline: as §1
[12] = system: Staphylococcus aureus; assay: Antimicrobial activity against Staphylococcus aureus isogenic forms expressing gyrA S84L mutant by broth dilution method; assay type: functional; outline: as §1
[13] = Inhibition of wild type Staphylococcus aureus RNA polymerase assessed as reduction in RNA product formation
[14] = Inhibition of RIF-resistant Staphylococcus aureus RNA polymerase RpoB H481Y mutant assessed as reduction in RNA product formation
[15] = system: Staphylococcus aureus; assay: Antimicrobial activity against wild type Staphylococcus aureus by agar dilution method; assay type: functional; outline: as §1
[16] = system: Staphylococcus aureus; assay: Antimicrobial activity against Staphylococcus aureus isogenic forms expressing gyrA S84L mutant by agar dilution method; assay type: functional; outline: as §1
[17] = system: Staphylococcus aureus; assay: Antimicrobial activity against wild type Staphylococcus aureus by broth dilution method; assay type: functional; outline: as §1
[18] = system: Staphylococcus aureus; assay: Antimicrobial activity against Staphylococcus aureus isogenic forms expressing parC S80F mutant by agar dilution method; assay type: functional; outline: as §1
[19] = system: Staphylococcus aureus; assay: Antimicrobial activity against Staphylococcus aureus isogenic forms expressing parC S80F mutant by broth dilution method; assay type: functional; outline: as §1
[20] = system: Staphylococcus aureus; assay: Antimicrobial activity against Staphylococcus aureus isogenic forms expressing gyrA S84L and parC S80F mutant by broth dilution method; assay type: functional; outline: as §1
[21] = system: Staphylococcus aureus; assay: Antimicrobial activity against Staphylococcus aureus isogenic forms expressing rpoB H481Y mutant by agar dilution method; assay type: functional; outline: as §1
[22] = system: Staphylococcus aureus; assay: Antimicrobial activity against Staphylococcus aureus isogenic forms expressing rpoB H481Y mutant by broth dilution method; assay type: functional; outline: as §1
[23] = system: Staphylococcus aureus; assay: Antimicrobial activity against Staphylococcus aureus isogenic forms expressing rpoB H481Y and gyrA S84L mutant by agar dilution method; assay type: functional; outline: as §1
[24] = system: Staphylococcus aureus; assay: Antimicrobial activity against Staphylococcus aureus isogenic forms expressing rpoB H481Y and gyrA S84L mutant by broth dilution method; assay type: functional; outline: as §1
[25] = system: Staphylococcus aureus; assay: Antimicrobial activity against Staphylococcus aureus isogenic forms expressing rpoB H481Y and parC S80F mutant by agar dilution method; assay type: functional; outline: as §1
[26] = system: Staphylococcus aureus; assay: Antimicrobial activity against Staphylococcus aureus isogenic forms expressing rpoB H481Y and parC S80F mutant by broth dilution method; assay type: functional; outline: as §1
[27] = system: Staphylococcus aureus; assay: Antimicrobial activity against Staphylococcus aureus isogenic forms expressing rpoB H481Y/gyrA S84L/parC S80F mutant by agar dilution method; assay type: functional; outline: as §1
[28] = system: Staphylococcus aureus; assay: Antimicrobial activity against Staphylococcus aureus isogenic forms expressing rpoB H481Y/gyrA S84L/parC S80F mutant by broth dilution method; assay type: functional; outline: as §1
[29] = system: Staphylococcus aureus; assay: Antimicrobial activity against methicillin-sensitive Staphylococcus aureus clinical isolates by broth dilution method; assay type: functional
[30] = system: Staphylococcus aureus; assay: Antimicrobial activity against methicillin-resistant Staphylococcus aureus clinical isolates by broth dilution method; assay type: functional
[31] = system: Staphylococcus epidermidis; assay: Antimicrobial activity against methicillin-sensitive Staphylococcus epidermidis clinical isolates by broth dilution method; assay type: functional
[32] = system: Staphylococcus epidermidis; assay: Antimicrobial activity against methicillin-resistant Staphylococcus epidermidis clinical isolates by broth dilution method; assay type: functional; conditions: Staphylococcus epidermidis
[33] = system: Streptococcus pyogenes; assay: Antimicrobial activity against Streptococcus pyogenes clinical isolates by broth dilution method; assay type: functional
[34] = system: Streptococcus agalactiae; assay: Antimicrobial activity against Streptococcus agalactiae clinical isolates by broth dilution method; assay type: functional
[35] = system: Streptococcus pneumoniae; assay: Antimicrobial activity against Streptococcus pneumoniae clinical isolates by broth dilution method; assay type: functional
[36] = system: Staphylococcus aureus; assay: Bactericidal activity against methicillin-sensitive Staphylococcus aureus 29213 infected in mouse macrophages assessed as induction of bacterial kill at 4 ug/ml in presence of 4 ug/ml rifampin after 24 hrs; assay type: functional
[37] = Half life in iv dosed mouse plasma; assay type: ADME, organism-based
[38] = Half life in iv dosed rat plasma; assay type: ADME, organism-based
[39] = Half life in iv dosed rabbit plasma; assay type: ADME, organism-based, Oryctolagus cuniculus
[40] = Half life in iv dosed dog plasma; assay type: ADME, organism-based, Canis lupus familiaris
[41] = Plasma clearance in iv dosed rat; assay type: ADME, organism-based
[42] = Plasma clearance in iv dosed rabbit; assay type: ADME, organism-based, Oryctolagus cuniculus
[43] = Plasma clearance in iv dosed dog; assay type: ADME, organism-based, Canis lupus familiaris
[44] = system: Staphylococcus aureus; assay: Antimicrobial activity against methicillin-sensitive Staphylococcus aureus infected in mouse skin abscess model; assay type: functional
[45] = system: Staphylococcus epidermidis; assay: Antimicrobial activity against Staphylococcus epidermidis infected in mouse skin abscess model; assay type: functional
[46] = system: Streptococcus pyogenes; assay: Antimicrobial activity against Streptococcus pyogenes infected in mouse skin abscess model; assay type: functional
[47] = system: Staphylococcus epidermidis; assay: Antimicrobial activity against Staphylococcus epidermidis infected in rat central venous catheter infection model assessed as reduction in bacterial load; assay type: functional
[48] = system: Streptococcus pyogenes; assay: Antimicrobial activity against Streptococcus pyogenes infected in rat central venous catheter infection model assessed as reduction in bacterial load; assay type: functional
[49] = system: Staphylococcus aureus; assay: Antimicrobial activity against methicillin-sensitive Staphylococcus aureus infected in rat central venous catheter infection model assessed as reduction in bacterial load; assay type: functional
[50] = system: Staphylococcus aureus; assay: Antimicrobial activity against Staphylococcus aureus infected in rat […] model assessed as reduction in bacterial load in granuloma pouch fluid at 5 to 25 mg/kg, iv administered as single dose; assay type: functional
[51] = target: Topoisomerase IV (Staphylococcus aureus) (UniProt P0C1U9+P0C1S7)
[52] = target: DNA gyrase (Staphylococcus aureus) (UniProt P0A0K8+P20831)
[53] = system: Staphylococcus aureus
[54] = target: DNA topoisomerase 2-alpha (Homo sapiens) (UniProt P11388)
[55] = Volume of distribution in iv dosed dog; conditions: in vivo
[56] = Volume of distribution in iv dosed dog; conditions: in vivo; remark: listed apart in the source
[57] = system: Staphylococcus aureus; assay: Antimicrobial activity against Staphylococcus aureus ATCC 29213 assessed as mutation preventive concentration
[58] = system: Staphylococcus aureus; assay: […] activity against Staphylococcus aureus ATCC 29213 assessed as induction of bacterial kill at […] in presence of 1 ug/ml rifampin after 24 hrs

For `C[C@H]1COc2c(N3CCN(C)CC3)c(F)cc3c(=O)c(C(=O)O)cn1c23.C[C@H]1COc2c(N3CCN(C)CC3)c(F)cc3c(=O)c(C(=O)O)cn1c23.O` [LEVOFLOXACIN], the MIC [1] was 0.25 µg/mL, the MIC [2] was 0.25 µg/mL and the MIC [3] was 1 µg/mL. The MIC [4] was 8 µg/mL, the MIC [5] was 0.25 µg/mL and the MIC [6] was 0.25 µg/mL. It also gave an MIC [7] of 1 µg/mL, an MIC [8] of 8 µg/mL and an MIC [9] of 2 µg/mL. The MBC [10] was 2 µg/mL.

For `CO[C@H]1/C=C/O[C@@]2(C)Oc3c(C)c(O)c4c(O)c(c(/C=N/N5CCC(N(C)C6([C@@H]7CCN(c8c(F)cn9c(=O)c(C(=O)O)cc(C%10CC%10)c9c8C)C7)CC6)CC5)c(O)c4c3C2=O)NC(=O)/C(C)=C\C=C\[C@H](C)[C@H](O)[C@@H](C)[C@@H](O)[C@@H](C)[C@H](OC(C)=O)[C@@H]1C`, the MIC [11] was 0.008 µg/mL (≈ 0.00664 µM), the MIC [12] was 0.015 µg/mL (≈ 0.0124 µM) and the IC50 [13] was 0.034 µM. For the same compound, the IC50 [14] was over 25 µM, the MIC [15] was 0.008 µg/mL (≈ 0.00664 µM) and the MIC [16] was 0.008 µg/mL (≈ 0.00664 µM). For the same compound, the MIC [17] was 0.015 µg/mL (≈ 0.0124 µM), the MIC [18] was 0.008 µg/mL (≈ 0.00664 µM) and the MIC [19] was 0.015 µg/mL (≈ 0.0124 µM). For the same compound, the MIC [20] was 0.015 µg/mL (≈ 0.0124 µM), the MIC [21] was 0.06 µg/mL (≈ 0.0498 µM) and the MIC [22] was 0.12 µg/mL (≈ 0.0996 µM). The MIC [23] was 0.12 µg/mL (≈ 0.0996 µM), the MIC [24] was 0.5 µg/mL (≈ 0.415 µM) and the MIC [25] was 0.06 µg/mL (≈ 0.0498 µM). It also gave an MIC [26] of 0.25 µg/mL (≈ 0.207 µM), an MIC [27] of 0.25 µg/mL (≈ 0.207 µM) and an MIC [28] of 2 µg/mL (≈ 1.66 µM). It also gave an MIC50 [29] of 0.008 µg/mL (≈ 0.00664 µM), an MIC90 [29] of 0.015 µg/mL (≈ 0.0124 µM) and an MIC50 [30] of 0.015 µg/mL (≈ 0.0124 µM). The MIC90 [30] was 0.015 µg/mL (≈ 0.0124 µM), the MIC50 [31] was at most 0.008 µg/mL and the MIC90 [31] was 0.008 µg/mL (≈ 0.00664 µM). For the same compound, the MIC50 [32] was 0.008 µg/mL (≈ 0.00664 µM), the MIC90 [32] was 0.5 µg/mL (≈ 0.415 µM) and the MIC [33] was 0.008 to 0.12 µg/mL (≈ 0.00664 to 0.0996 µM). For the same compound, the MIC50 [33] was 0.03 µg/mL (≈ 0.0249 µM), the MIC90 [33] was 0.12 µg/mL (≈ 0.0996 µM) and the MIC [34] was 0.06 to 2 µg/mL (≈ 0.0498 to 1.66 µM). The MIC50 [34] was 0.12 µg/mL (≈ 0.0996 µM), the MIC90 [34] was 0.25 µg/mL (≈ 0.207 µM) and the MIC [35] was 0.06 to 0.25 µg/mL (≈ 0.0498 to 0.207 µM). It also gave an MIC50 [35] of 0.12 µg/mL (≈ 0.0996 µM), an MIC90 [35] of 0.12 µg/mL (≈ 0.0996 µM) and an Activity [36] of over 99.9%. The half-life [37] was 0.4 to 4.1 h, the half-life [38] was 0.4 to 4.1 h and the half-life [39] was 0.4 to 4.1 h. For the same compound, the half-life [40] was 1.6 to 11.7 h, the clearance [41] was 1.17 to 6 mL/min/kg and the clearance [42] was 1.17 to 6 mL/min/kg. It also gave a clearance [43] of 0.167 to 1.33 mL/min/kg, an ED50 [44] of 1.4 to 3.8 mg/kg and an ED50 [45] of 4.8 to 10.7 mg/kg. For the same compound, the ED50 [46] was 4.8 to 10.7 mg/kg, the Activity [47] was over 3.1 log10CFU and the Activity [48] was over 3.1 log10CFU. The Activity [49] was 2.8 - 3.4 log10CFU, the Activity [50] was 1 - 3.4 log10CFU and the MIC [9] was 0.008 µg/mL (≈ 0.00664 µM). The MBC [10] was 0.5 µg/mL (≈ 0.415 µM), the CC50 [51] was 1.7 µM and the CC50 [52] was 1.5 µM. It also gave a CC50 [53] of 2.7 µM, a CC50 [54] of over 150 µM and a Vd [55] of 0.09 to 0.17 L/kg. The Vd [56] was 0.09 to 0.17 L/kg, the Activity [57] was 0.12 µg/mL and the Activity [58] was “>=99.9%”.
